# Measurements taken from ChEMBL document CHEMBL3396970, “Synthesis and biological evaluation of novel 2,3-disubstituted quinoxaline derivatives as antileishmanial and antitrypanosomal agents” (Eur J Med Chem, 2015).
# pEC50, pIC50: −log10 of the molar value.
# Columns and labels:
# [1] = system: Leishmania amazonensis; assay: Antileishmanial activity against promastigote stage of Leishmania amazonensis WHOM/BR/75/JOSEFA after 72 hrs by hemocytometry; type: functional, organism-based
# [2] = Selectivity ratio of CC50 for mouse J774A1 cells to IC50 for promastigote stage of Leishmania amazonensis WHOM/BR/75/JOSEFA; type: ADME, cell-based, J774.A1; details: read-out: Ratio CC50/IC50
# [3] = system: Trypanosoma cruzi; assay: Antitrypanosomal activity against epimastigote stage of Trypanosoma cruzi Y after 96 hrs by hemocytometry; type: functional, organism-based
# Summary of the method: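 Log-phase parasites (promastigotes 3-day, Warren's medium + 10% FBS, 25°C; epimastigotes 4-day, LIT + 10% FBS, 28°C) seeded at 1 × 10^6 cells/mL with compound (0.1-100 µM; DMSO ≤1%). Promastigotes read at 72 h, epimastigotes at 96 h, by hemocytometer counting. IC50 by nonlinear regression.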
# [4] = Selectivity ratio of CC50 for monkey LLC-MK2 cells to IC50 for epimastigote stage of epimastigote stage of Trypanosoma cruzi Y; type: ADME, cell-based; details: read-out: Ratio CC50/IC50
# [5] = system: Trypanosoma cruzi; assay: Antitrypanosomal activity against trypomastigote stage of Trypanosoma cruzi Y infected in monkey LLC-MK2 cells after 96 hrs by Pizzi-Brener method; type: functional, organism-based
# [6] = system: Trypanosoma cruzi; assay: Antitrypanosomal activity against amastigote stage of Trypanosoma cruzi Y infected in monkey LLC-MK2 cells after 96 hrs by Geimsa staining-based light microscopy; type: functional, organism-based; details: LLC-MK2, 96 h
# Summary of the method: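 LLCMK2 monolayers (2.5 x 10^5 cells/mL, 24 h, 37 °C, 5% CO2) infected with trypomastigotes at 10 per host cell for 24 h, washed, treated with compound (0.1 to 50 μM) 96 h. Methanol-fixed, Giemsa-stained, 200 cells counted; survival index (% infected × amastigotes/cell); IC50 by nonlinear regression.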
# [7] = Selectivity ratio of CC50 for monkey LLC-MK2 cells to IC50 for amastigote stage of Trypanosoma cruzi Y; type: ADME, cell-based; details: read-out: Ratio CC50/IC50
# [8] = Selectivity ratio of CC50 to IC50 for promastigote stage of Leishmania amazonensis WHOM/BR/75/JOSEFA; design: reference not given here
# [9] = Selectivity ratio of CC50 for monkey LLC-MK2 cells to IC50 for epimastigote stage of epimastigote stage of Trypanosoma cruzi Y
# [10] = Selectivity ratio of CC50 for monkey LLC-MK2 cells to EC50 for trypomastigote stage of Trypanosoma cruzi Y; type: ADME, cell-based; details: read-out: Ratio CC50/EC50
# [11] = system: Leishmania amazonensis; assay: Antileishmanial activity against amastigote stage of Leishmania amazonensis WHOM/BR/75/JOSEFA infected in BALB/c mouse peritoneal macrophages after 72 hrs by Geimsa staining-based light microscopy; type: functional, organism-based
# [12] = Selectivity ratio of CC50 for BALB/c mouse peritoneal macrophages to IC50 for amastigote stage of Leishmania amazonensis WHOM/BR/75/JOSEFA
# [13] = system: Trypanosoma cruzi; assay: Antitrypanosomal activity against trypomastigote stage of Trypanosoma cruzi Y infected in monkey LLC-MK2 cells after 24 hrs by Pizzi-Brener method; type: functional, organism-based; details: LLC-MK2, 24 h
# Summary of the method: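 Trypomastigotes harvested from infected LLCMK2 culture supernatant, 1 × 10^7 cells/mL with compound (0.1-50 µM), 24 h at 37°C, 5% CO2. Viability by motility (Pizzi–Brener); EC50 by nonlinear regression.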
# [14] = system: Trypanosoma cruzi; assay: Antitrypanosomal activity against amastigote stage of Trypanosoma cruzi
SMILES,pIC50 [1],pIC50 [3],pEC50 [5],pIC50 [6],pIC50 [11],selectivity ratio [2],selectivity ratio [4],selectivity ratio [7],selectivity ratio [8],selectivity ratio [9],selectivity ratio [10],Ratio CC50/IC50 [12],pEC50 [13],pIC50 [14]
COc1ccc(-c2nc3ccccc3nc2-c2ccc(OC)cc2)cc1,4.52,4.44,< 4.00,5.07,,19.7,9,38.4,19.7,9,,,,
COc1ccc2nc(-c3ccccc3)c(S(C)(=O)=O)nc2c1,4.61,4.55,4.32,,,4.1,9.3,,4.1,9.3,5.5,,,
COc1ccc2nc(NCCO)c(S(C)(=O)=O)nc2c1,5.54,5.54,4.45,4.39,4.76,13.3,25.2,1.8,13.3,25.2,2,2.2,,
CS(=O)(=O)c1nc2ccccc2nc1NCCO,5.54,5.38,4.65,,,13,4.4,,13,4.4,0.8,,,
COc1ccc2nc(NC3CCCCC3)c(S(C)(=O)=O)nc2c1,5.54,5.66,4.56,< 4.60,4.69,18.1,20.8,,18.1,20.8,1.6,2.6,,
CCCCNc1nc2cc(OC)ccc2nc1S(C)(=O)=O,4.49,4.26,4.39,,,5.5,1.6,,5.5,1.6,2.1,,,
COc1ccc2nc(S(C)(=O)=O)c(NC3CCCCC3)nc2c1,4.83,4.54,4.63,,,6.5,2.7,,6.5,2.7,3.3,,,
COc1ccc2nc(S(C)(=O)=O)c(NCC(C)C)nc2c1,4.56,4.26,4.61,,,3.6,1.5,,3.6,1.5,3.3,,,
COc1ccc2nc(NCC(C)C)c(S(C)(=O)=O)nc2c1,5.59,5.51,4.93,4.83,,22.8,22.6,4.7,22.8,22.6,6,,,
COc1ccc2nc(NC3CCCCC3)c([S+](C)[O-])nc2c1 (stereo not drawn),5.60,5.60,4.60,5.03,5.14,8,72.8,19.5,8,72.8,7.1,2.8,,
COc1ccc2nc(Cl)c(NCc3ccccc3)nc2c1,4.61,4.80,< 4.30,< 4.70,4.60,5.4,22.2,,5.4,22.2,,5.3,,
COc1ccc2nc(Nc3ccccc3)c(Nc3ccccc3)nc2c1,5.19,4.34,4.42,,,4.4,1,,4.4,1,1.2,,,
C[C@@H]1[C@H](O)[C@@H](C)/C=C/C=C/C=C/C=C/C=C/C=C/C=C/[C@H](O[C@@H]2O[C@H](C)[C@@H](O)[C@H](N)[C@@H]2O)C[C@@H]2O[C@](O)(C[C@@H](O)C[C@@H](O)[C@H](O)CC[C@@H](O)C[C@@H](O)CC(=O)O[C@H]1C)C[C@H](O)[C@H]2C(=O)O [AMPHOTERICIN B],,,,,6.40,,,,,,,,,
O=C(Cn1ccnc1[N+](=O)[O-])NCc1ccccc1 [BENZNIDAZOLE],,5.09,,,,,,,,,,,5.47,4.58

# Further lines, with some results ahead:
pIC50 [1],pIC50 [3],pEC50 [5],pIC50 [6],pIC50 [11],SMILES,selectivity ratio [2],selectivity ratio [4],selectivity ratio [7],selectivity ratio [8],selectivity ratio [9],selectivity ratio [10],Ratio CC50/IC50 [12],pEC50 [13],pIC50 [14]
6.10,6.30,5.38,,5.34,COc1ccc2nc(Cl)c([S+](C)[O-])nc2c1 (stereo not drawn),27.8,39.2,,27.8,39.2,4.4,4.9,,
7.00,7.00,5.77,,5.82,C[S+]([O-])c1nc2ccc(Cl)cc2nc1Cl (stereo not drawn),108,54.2,,108,54.2,2.9,9,,
5.80,6.22,5.19,< 4.82,,CS(=O)(=O)c1nc2ccccc2nc1Cl,14.4,70.1,,14.4,70.1,7.3,,,
6.70,6.52,5.74,4.87,5.85,CS(=O)(=O)c1nc2ccc(Br)cc2nc1Cl,71.8,49.6,1.1,71.8,49.6,7,9.9,,
6.70,6.52,5.16,5.07,5.51,CS(=O)(=O)c1nc2ccc(Cl)cc2nc1Cl,66,25.9,0.9,66,25.9,4.1,4.3,,
5.60,5.44,4.41,4.84,4.89,CCCCNc1nc2ccc(OC)cc2nc1S(C)(=O)=O,17.1,108,27.3,17.1,108,10,3.3,,
5.80,5.64,5.25,< 4.60,,CCCCNc1nc2cc(Br)ccc2nc1S(C)(=O)=O,28.3,43.7,,28.3,43.7,17.8,,,
6.10,5.80,5.09,5.13,,CS(=O)(=O)c1nc2ccc(Br)cc2nc1NCCO,40.3,3.4,0.8,40.3,3.4,0.7,,,
5.85,5.64,5.05,,,CCCCNc1nc2cc(Cl)ccc2nc1S(C)(=O)=O,50.6,93.4,,50.6,93.4,23.8,,,
5.66,5.70,5.41,5.02,,CS(=O)(=O)c1nc2ccc(Cl)cc2nc1NC1CCCCC1,15,38.3,7.9,15,38.3,19.6,,,
5.72,5.74,5.20,5.11,,C[S+]([O-])c1nc2ccc(Cl)cc2nc1NC1CCCCC1 (stereo not drawn),33.8,21.8,5.1,33.8,21.8,6.2,,,
